Our source for the MIC values is ChEMBL document CHEMBL4049410, “Novel benzimidazolyl tetrahydroprotoberberines: Design, synthesis, antimicrobial evaluation and multi-targeting exploration” (2017).

Structures are written as SMILES. In brackets after ≈: the same amount, converted by molar mass.

One experiment has as its system Pseudomonas aeruginosa. The experiment can be described thus: Antibacterial activity against Pseudomonas aeruginosa after 24 hrs by two-fold serial dilution assay. The class given is functional. Summed up:
(§1)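 Twofold serial broth dilution following NCCLS guidance, with Chloromycin, Norfloxacin and Fluconazole as positive controls. MIC in μM is the lowest concentration giving complete inhibition of visible bacterial or fungal growth.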

For the next experiment, the system named is Candida albicans. Put plainly: Antifungal activity against Candida albicans ATCC 76615 after 24 hrs by two-fold serial dilution assay. The class given is functional. The gist of the method:
as §1

The test system of the next experiment is Salmonella typhi. The experiment can be described thus: Antibacterial activity against Bacillus typhi after 24 hrs by two-fold serial dilution assay. The class given is functional, Salmonella enterica subsp. enterica serovar Typhi.
A further experiment concerns Pichia norvegensis. The experiment can be described thus: Antifungal activity against Candida mycoderma after 24 hrs by two-fold serial dilution assay. The class given is functional. The gist of the method:
as §1

Experiment [1] deals with Staphylococcus aureus. Put plainly: Antibacterial activity against Staphylococcus aureus ATCC 25923 after 24 hrs by two-fold serial dilution assay. The class given is functional. The gist of the method: as §1
Another experiment deals with Proteus vulgaris. The experiment can be described thus: Antibacterial activity against Bacillus proteus ATCC 13315 after 24 hrs by two-fold serial dilution assay. It counts as functional. The gist of the method:
as §1

Experiment [2] concerns Escherichia coli. Put plainly: Antibacterial activity against Escherichia coli DH52 after 24 hrs by two-fold serial dilution assay. It counts as functional. Summed up: as §1
For experiment [3], the system named is Staphylococcus aureus. The experiment can be described thus: Antibacterial activity against methicillin-resistant Staphylococcus aureus N315 after 24 hrs by two-fold serial dilution assay. The class given is functional.
The test system of the next experiment is Micrococcus luteus. The experiment can be described thus: Antibacterial activity against Micrococcus luteus ATCC 4698 after 24 hrs by two-fold serial dilution assay. The class given is functional, NCTC 2665. The gist of the method: as §1
The next experiment relates to Cyberlindnera jadinii. The experiment can be described thus: Antifungal activity against Candida utilis after 24 hrs by two-fold serial dilution assay. The class given is functional. The gist of the method: as §1
In experiment [4] the test system is Escherichia coli. The experiment can be described thus: Antibacterial activity against Escherichia coli JM109 after 24 hrs by two-fold serial dilution assay. The class given is functional. Summed up: as §1
For a further experiment, the system named is Shigella dysenteriae. The experiment can be described thus: Antibacterial activity against Shigella dysenteriae after 24 hrs by two-fold serial dilution assay. It counts as functional.
Another experiment relates to Bacillus subtilis. The experiment can be described thus: Antibacterial activity against Bacillus subtilis after 24 hrs by two-fold serial dilution assay. It counts as functional. The gist of the method: as §1
The next experiment concerns Saccharomyces cerevisiae. Put plainly: Antifungal activity against Saccharomyces cerevisiae after 24 hrs by two-fold serial dilution assay. It counts as functional. The gist of the method:
as §1

Another experiment concerns Aspergillus flavus. The experiment can be described thus: Antifungal activity against Aspergillus flavus after 24 hrs by two-fold serial dilution assay. The class given is functional. Summed up:
as §1

Where [5] appears, read: Pseudomonas aeruginosa, 24 h, read-out: MIC.
The mark [6] stands for this setting: Candida albicans, ATCC 76615, 24 h, read-out: MIC.
The mark [7] stands for this setting: Salmonella enterica, 24 h, read-out: MIC.
[8] abbreviates: Pichia norvegensis, 24 h, read-out: MIC.
[9] abbreviates: Staphylococcus aureus, ATCC 25923, 24 h, read-out: MIC.
Setting [10] is: Proteus vulgaris, ATCC 13315, 24 h, read-out: MIC.
The mark [11] stands for this setting: Escherichia coli, DH52, 24 h, read-out: MIC.
The mark [12] stands for this setting: Staphylococcus aureus, N315, 24 h, read-out: MIC.
Setting [13] is: Micrococcus luteus, NCTC 2665, 24 h, read-out: MIC.
[14] abbreviates: Williopsis jadinii, 24 h, read-out: MIC.
The mark [15] stands for this setting: Escherichia coli, JM109, 24 h, read-out: MIC.
Where [16] appears, read: Shigella dysenteriae, 24 h, read-out: MIC.
The mark [17] stands for this setting: Bacillus subtilis, 24 h, read-out: MIC.
Setting [18] is: Saccharomyces cerevisiae, 24 h, read-out: MIC.
[19] abbreviates: Aspergillus flavus, 24 h, read-out: MIC.

With `COc1cc(-c2nc3ccccc3n2Cc2cccc(Cl)c2)c2c(c1O)CN1CCc3cc4c(cc3C1C2)OCO4` (stereo not given), the MIC in the experiment on Pseudomonas aeruginosa (setting [5]) amounted to 28.3 µM (≈ 16 µg/mL); in the experiment on Candida albicans (setting [6]) it was 37.7 µM (≈ 21.3 µg/mL); in the experiment with Salmonella typhi (setting [7]), 4.7 µM (≈ 2.66 µg/mL); in the experiment with Pichia norvegensis (setting [8]), 18.9 µM (≈ 10.7 µg/mL); in the experiment on Staphylococcus aureus [1] (setting [9]) it was 23.6 µM (≈ 13.4 µg/mL); in the experiment on Proteus vulgaris (setting [10]), 47.1 µM (≈ 26.7 µg/mL). Moreover, the MIC with Escherichia coli [2] (setting [11]) was found to be 75.4 µM (≈ 42.7 µg/mL); in the experiment on Staphylococcus aureus [3] (setting [12]), 56.5 µM (≈ 32 µg/mL); in the experiment on Micrococcus luteus (setting [13]), 28.3 µM (≈ 16 µg/mL); in the experiment with Cyberlindnera jadinii (setting [14]), 9.4 µM (≈ 5.32 µg/mL); in the experiment with Escherichia coli [4] (setting [15]), 4.7 µM (≈ 2.66 µg/mL); with Shigella dysenteriae (setting [16]), 23.6 µM (≈ 13.4 µg/mL). Besides, the results for the minimal inhibitory concentration (MIC) with Bacillus subtilis (setting [17]), with Saccharomyces cerevisiae (setting [18]) and with Aspergillus flavus (setting [19]) were 47.1 µM (≈ 26.7 µg/mL), 47.1 µM (≈ 26.7 µg/mL) and 18.9 µM (≈ 10.7 µg/mL), respectively.
For `CCCCCCCCCCCCn1c(-c2cc(OC)c(O)c3c2CC2c4cc5c(cc4CCN2C3)OCO5)nc2ccccc21` (stereo not given), the MIC came to 17.5 µM (≈ 10.7 µg/mL) in the experiment on Pseudomonas aeruginosa (setting [5]); 5.5 µM (≈ 3.35 µg/mL) in the experiment with Candida albicans (setting [6]); 8.7 µM (≈ 5.31 µg/mL) in the experiment on Salmonella typhi (setting [7]); 3.3 µM (≈ 2.01 µg/mL) in the experiment on Pichia norvegensis (setting [8]); 26.2 µM (≈ 16 µg/mL) in the experiment on Staphylococcus aureus [1] (setting [9]); 5.5 µM (≈ 3.35 µg/mL) in the experiment on Proteus vulgaris (setting [10]). The MIC was found to be 87.5 µM (≈ 53.4 µg/mL) in the experiment with Escherichia coli [2] (setting [11]); 175 µM (≈ 107 µg/mL) in the experiment on Staphylococcus aureus [3] (setting [12]); 105 µM (≈ 64 µg/mL) in the experiment on Micrococcus luteus (setting [13]); 17.5 µM (≈ 10.7 µg/mL) with Cyberlindnera jadinii (setting [14]); 26.2 µM (≈ 16 µg/mL) with Escherichia coli [4] (setting [15]); 175 µM (≈ 107 µg/mL) in the experiment with Shigella dysenteriae (setting [16]). Also, the MIC in the experiment with Bacillus subtilis (setting [17]) was determined as 35 µM (≈ 21.3 µg/mL); in the experiment with Saccharomyces cerevisiae (setting [18]), 70 µM (≈ 42.7 µg/mL); in the experiment on Aspergillus flavus (setting [19]) it was 43.8 µM (≈ 26.7 µg/mL).
As to `COc1cc(-c2nc3ccccc3n2Cc2ccc(Cl)c(Cl)c2)c2c(c1O)CN1CCc3cc4c(cc3C1C2)OCO4` (stereo not given), the MIC in the experiment with Pseudomonas aeruginosa (setting [5]) amounted to 35.5 µM (≈ 21.3 µg/mL); in the experiment with Candida albicans (setting [6]) it was 44.4 µM (≈ 26.7 µg/mL); with Salmonella typhi (setting [7]), 53.3 µM (≈ 32 µg/mL); with Pichia norvegensis (setting [8]), 53.3 µM (≈ 32 µg/mL); in the experiment on Staphylococcus aureus [1] (setting [9]), 35.5 µM (≈ 21.3 µg/mL); in the experiment with Proteus vulgaris (setting [10]) it was 22.2 µM (≈ 13.3 µg/mL). Further, the minimal inhibitory concentration (MIC) in the experiment on Escherichia coli [2] (setting [11]) worked out at 44.4 µM (≈ 26.7 µg/mL); in the experiment on Staphylococcus aureus [3] (setting [12]) it was 22.2 µM (≈ 13.3 µg/mL); in the experiment with Micrococcus luteus (setting [13]) it was 107 µM (≈ 64 µg/mL); with Cyberlindnera jadinii (setting [14]), 44.4 µM (≈ 26.7 µg/mL); with Escherichia coli [4] (setting [15]), 44.4 µM (≈ 26.7 µg/mL); with Shigella dysenteriae (setting [16]), 44.4 µM (≈ 26.7 µg/mL). Further, the minimum inhibitory concentration (MIC) amounted to 22.2 µM (≈ 13.3 µg/mL) in the experiment with Bacillus subtilis (setting [17]), 26.6 µM (≈ 16 µg/mL) in the experiment on Saccharomyces cerevisiae (setting [18]) and 88.8 µM (≈ 53.3 µg/mL) with Aspergillus flavus (setting [19]).
With `COc1cc(-c2nc3ccccc3n2CCCCCCn2c3ccccc3c3ccccc32)c2c(c1O)CN1CCc3cc4c(cc3C1C2)OCO4.Cl` (stereo not given), the MIC in the experiment with Pseudomonas aeruginosa worked out at 469.3 µM; in the experiment on Candida albicans, 176 µM; in the experiment on Salmonella typhi it was 73.3 µM; against Pichia norvegensis, 352 µM; against Staphylococcus aureus [1], 146.7 µM; against Proteus vulgaris, 88 µM. Besides, the minimum inhibitory concentration (MIC) in the experiment with Escherichia coli [2] came to 88 µM; in the experiment on Staphylococcus aureus [3] it was 586.7 µM; against Micrococcus luteus it was 293.3 µM; with Cyberlindnera jadinii it was 469.3 µM; with Escherichia coli [4] it was 469.3 µM; with Shigella dysenteriae it was 146.7 µM. Besides, the MIC with Bacillus subtilis was determined as 704 µM; in the experiment on Saccharomyces cerevisiae, 469.3 µM; with Aspergillus flavus it was 293.3 µM.
Take `CCn1c(-c2cc(OC)c(O)c3c2CC2c4cc5c(cc4CCN2C3)OCO5)nc2ccccc21` (stereo not given): the MIC was 68.2 µM (≈ 32 µg/mL) in the experiment with Pseudomonas aeruginosa (setting [5]); 17 µM (≈ 7.98 µg/mL) in the experiment on Candida albicans (setting [6]); 14.2 µM (≈ 6.67 µg/mL) with Salmonella typhi (setting [7]); 56.8 µM (≈ 26.7 µg/mL) in the experiment on Pichia norvegensis (setting [8]); 28.4 µM (≈ 13.3 µg/mL) in the experiment with Staphylococcus aureus [1] (setting [9]); 56.8 µM (≈ 26.7 µg/mL) with Proteus vulgaris (setting [10]). For the same compound, the MIC is 136 µM (≈ 64 µg/mL) in the experiment with Escherichia coli [2] (setting [11]); 14.2 µM (≈ 6.67 µg/mL) in the experiment with Staphylococcus aureus [3] (setting [12]); 28.4 µM (≈ 13.3 µg/mL) in the experiment with Micrococcus luteus (setting [13]); 34.1 µM (≈ 16 µg/mL) in the experiment on Cyberlindnera jadinii (setting [14]); 28.4 µM (≈ 13.3 µg/mL) in the experiment with Escherichia coli [4] (setting [15]); 136 µM (≈ 64 µg/mL) with Shigella dysenteriae (setting [16]). The minimal inhibitory concentration (MIC) in the experiment with Bacillus subtilis (setting [17]) is 34.1 µM (≈ 16 µg/mL); in the experiment with Saccharomyces cerevisiae (setting [18]) it was 22.7 µM (≈ 10.7 µg/mL); in the experiment on Aspergillus flavus (setting [19]), 56.8 µM (≈ 26.7 µg/mL).
`CCCn1c(-c2cc(OC)c(O)c3c2CC2c4cc5c(cc4CCN2C3)OCO5)nc2ccccc21` (stereo not given): the minimal inhibitory concentration (MIC) stood at 66.2 µM (≈ 32 µg/mL) in the experiment on Pseudomonas aeruginosa (setting [5]); 22.1 µM (≈ 10.7 µg/mL) with Candida albicans (setting [6]); 27.6 µM (≈ 13.3 µg/mL) with Salmonella typhi (setting [7]); 13.8 µM (≈ 6.67 µg/mL) with Pichia norvegensis (setting [8]); 44.1 µM (≈ 21.3 µg/mL) in the experiment with Staphylococcus aureus [1] (setting [9]); 22.1 µM (≈ 10.7 µg/mL) in the experiment on Proteus vulgaris (setting [10]). The MIC in the experiment with Escherichia coli [2] (setting [11]) came out at 110 µM (≈ 53.3 µg/mL); in the experiment with Staphylococcus aureus [3] (setting [12]), 55.2 µM (≈ 26.7 µg/mL); in the experiment on Micrococcus luteus (setting [13]), 110 µM (≈ 53.3 µg/mL); in the experiment on Cyberlindnera jadinii (setting [14]) it was 27.6 µM (≈ 13.3 µg/mL); with Escherichia coli [4] (setting [15]) it was 110 µM (≈ 53.3 µg/mL); in the experiment with Shigella dysenteriae (setting [16]) it was 265 µM (≈ 128 µg/mL). Moreover, the MIC came to 110 µM (≈ 53.3 µg/mL) with Bacillus subtilis (setting [17]), 132 µM (≈ 64 µg/mL) with Saccharomyces cerevisiae (setting [18]) and 66.2 µM (≈ 32 µg/mL) in the experiment on Aspergillus flavus (setting [19]).

The term MIC denotes the smallest concentration in the dilution series that meets the test's criterion for growth inhibition.
